ChEMBL document CHEMBL1133012, “QSAR based on biological microcalorimetry” (J Med Chem, 2000)

Key:
[1] = tested on: Escherichia coli; test: Observed diffusion coefficient in organic solvent for Escherichia coli; assay type: ADME, organism-based; parameters: unit not given here
Summary of the method: (§1)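 Partition coefficient by Taylor-Aris diffusion in the same cells as the screen. Cells from a liquid-nitrogen ampule were put in 25 mL 1/4 Ringer's solution; 15 mL of this was diluted with a further 24 mL 1/4 Ringer's. Water bath held at 298.15 K. Carrier pumped at least 10 min or to stable baseline before first injection. Retention time and half-height peak width taken from dispersion curve. At least two replicates per solute.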

[2] = tested on: Escherichia coli; test: Potency against Escherichia coli was determined microcalorimetrically at the dose of 2.619 uMol/L; assay type: functional, organism-based
[3] = Partition coefficient was obtained using Taylor-Aris diffusion process.; assay type: ADME; details: E. coli cells; summary of the method: as §1
[4] = tested on: Escherichia coli; test: Normal diffusion coefficient in water for Escherichia coli; assay type: ADME, organism-based; parameters: unit not given here; summary of the method: as §1

Row | Structure (SMILES) | Dobs [1] | logP [3] | DW [4] | Log D50 [2]
1 | CC(C)(C)c1ccc(C(=O)NNC(=O)c2ccccc2)cc1 | 15.1 | -0.799 | 17.5 | 3.21
2 | O=C(NNC(=O)c1ccccc1)c1ccccc1 | 9.2 | -1.09 | 9.94 | 2.28
3 | O=C(NNC(=O)c1ccc([N+](=O)[O-])cc1)c1ccccc1 | 10.15 | -1.14 | 10.879 | 2.38
4 | O=C(NNC(=O)c1ccc(-c2ccccc2)cc1)c1ccccc1 | 14.6 | -0.787 | 16.98 | 3.24

Continued, in another order:

Row | Dobs [1] | logP [3] | DW [4] | Structure (SMILES) | Log D50 [2]
5 | 11.9 | -0.879 | 13.47 | O=C(NNC(=O)c1ccc(Br)cc1)c1ccccc1 | 2.73
6 | 11.02 | -0.956 | 12.24 | Cc1ccc(C(=O)NNC(=O)c2ccccc2)cc1 | 2.54
7 | 17.3 | -0.652 | 21.15 | CCCCCc1ccc(C(=O)NNC(=O)c2ccccc2)cc1 | 3.05
8 | 8.98 | -1 | 9.86 | COc1ccc(C(=O)NNC(=O)c2ccccc2)cc1 | 2.6
